CAL PDZ FP-1: blocks peptide binding to the human CAL PDZ domain; Q9HD26; purified CAL PDZ, TMR-peptide fluorescence polarization, 1 h; inhibition, % at 24.9 µM; 300,000 compounds, 0.92% hits;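 active = mean inhibition of at least 30% with at least half of replicates also reaching 30%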;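 note: 0% = DMSO neutral control and 100% = excess unlabeled competitor peptide PRC23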
Cneo AK release: Cryptococcus neoformans lysis via adenylate kinase release; C. neoformans lysis, adenylate kinase release luminescence, 4 h; normalised: neutral wells 0, clomiphene wells 100; lysis activity, % at 15 µM; 360,000 compounds, 0.2% hits;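 active = mean lysis activity across replicates of at least 80%, whatever share of replicates individually reach that level; inactive = mean lysis activity below 80%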
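Assay system: Cryptococcus neoformans yeast cells / Dosing: single-point compound dose / Timing: 4 h at 37 °C static, read 1 h later / Measured by: luminescence of released adenylate kinase using an AK detection reagent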
PglD inh: inhibitors of Campylobacter jejuni PglD acetyltransferase; inhibition, % at 12.5 µM; purified PglD enzyme, DTNB colorimetric CoA detection; 360,000 compounds, 0.098% hits; in the data active = inhibition above about 16%, passing the limit was not always enough
miR122 inh: inhibitors of miR-122 in Huh7 cells | activation (reporter increase), % at 12.5 µM | AID 602342 | Huh7 miR-122 Renilla luciferase sensor, 48 h; neutral wells = 0, positive control = 100 | 340,000 compounds, 0.3% hits;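 active = mean replicate activation score at least 90 and every replicate individually at or above 90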;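 note: higher luciferase means less miR-122 activity so hits act as miR-122 inhibitors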
CAL PDZ FP-2: blocks peptide binding to human CAL PDZ domain; inhibition, % at 20 µM; 330,000 compounds, 0.02% hits; AID 504414; Q9HD26; purified CAL PDZ, TMR-peptide fluorescence polarization, 1 h;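 active = highest replicate inhibition of at least 40%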;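 note: plate controls were DMSO neutral control wells for no effect and unlabeled competitor peptide control wells for full effect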
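System: tagged CAL PDZ domain. Schedule: 1 h room-temperature incubation prior to read. Signal: fluorescence polarization (mP). Measure: percent inhibition from loss of millipolarization.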
The depositor's hits bear a star; x = not tested or not shown; [ ] = remark or other dose. The list is not random: actives were taken first. Their share in the collection is about 1.1%.

SMILES	CAL PDZ FP-1	Cneo AK release	PglD inh	miR122 inh	CAL PDZ FP-2
CCc1ccc(NC2=CC(=O)CC(c3ccco3)C2)cc1 (stereo unspecified)	49.5*	1.6	-1.3	-1.8	-1.3
CN1C(=O)c2cc(NC(=O)Cc3ccccc3)ccc2OC[C@@H]2O[C@@H](CC(=O)NCc3ccc(Cl)cc3)CC[C@H]21	x	-1.5	5.0	-33.3[16.7 µM]	x
CCCC#Cc1ccc2c(c1)O[C@@H](CN(C)C(=O)CN(C)C)[C@@H](C)CN([C@@H](C)CO)S2(=O)=O	x	7.6	7.9	-4.6[16.7 µM]	x
CCC(=O)N(C)C[C@H]1Oc2cc(-c3ccccc3)ccc2S(=O)(=O)N([C@H](C)CO)C[C@H]1C	x	88.5*	0.2	-23.0[16.7 µM]	x
CCC(=O)Nc1ccc2c(c1)C(=O)N(C)C[C@@H](OC)[C@H](C)CN(C(=O)c1ccccc1F)[C@@H](C)CO2	x	-0.5	0.5	12.9[16.7 µM]	x
CCOC(=O)c1c(C)[nH]c(C)c1S(=O)(=O)N(C)CC(=O)Nc1cccc(F)c1	34.1*	-3.9	3.0	9.4	-0.8
O=C(COC(=O)c1cn(-c2ccccc2)nc1-c1ccccc1)Nc1ncc(Cl)cc1Cl	76.8*	-4.6	0.5	-3.5	0.1
Cc1cccc(-n2cnc3c(sc4nc(N5CCOCC5)c5c(c43)CCCC5)c2=O)c1	60.0*	x	x	x	-2.8
C[C@@H]1CN([C@@H](C)CO)C(=O)CCCn2cc(nn2)CO[C@@H]1CN(C)C(=O)CCCN(C)C	x	96.6*	-0.4	0.4[16.7 µM]	x
C[C@@H]1CN([C@H](C)CO)S(=O)(=O)c2ccc(-c3ccc(C(=O)N(C)C)cc3)cc2O[C@@H]1CN(C)C(=O)C1CC1	x	x	x	-3.6[16.7 µM]	x
NS(=O)(=O)c1ccc(CCNC(=O)COC(=O)C2CCC2)cc1	47.1*	0.8	1.6	-4.9	-1.0
Cc1sc2ncnc(OCC(=O)Nc3ccc4c(c3)OCCO4)c2c1C	-4.3	-2.6	-4.1	3.8	-1.2
Cc1cc(-c2ccc(C(C)C)c(S(=O)(=O)NCc3ccco3)c2)on1	-3.4	x	x	167.7*	-3.9
CC(C)CCN1C(=O)c2ccc(C(=O)Nc3cc(C(=O)O)cc(C(=O)O)c3)cc2C1=O	32.9*	-6.7	3.4	-2.9	0.2
COc1ccc(C2CCCN2C(=S)Nc2cccc(C)c2C)cc1OC (stereo unspecified)	-4.3	-6.1	0.3	-8.2	-0.9
COc1ccccc1NC(=O)N[C@@H]1C=C[C@H](CC(=O)N[C@@H](C)c2ccccc2)O[C@H]1CO	x	-6.2	1.2	x	x
O=C(Nc1c(F)cc(F)cc1Br)c1cc(-c2ccc(O)cc2)on1	-2.4	-1.9	2.8	1.0	-1.3
O=C(COC(=O)c1ccc2ncsc2c1)NCc1ccc(F)cc1	54.0*	-1.0	2.5	x	-0.3
C[C@H]1CN([C@@H](C)CO)C(=O)c2cc(-c3cccc(F)c3)cnc2O[C@@H]1CN(C)C(=O)Nc1cc(F)ccc1F	x	-2.3	-0.1	5.7[16.7 µM]	x
CCCC(=O)Nc1ccc2c(c1)OC[C@@H](C)N(C(=O)c1cccnc1)C[C@@H](C)[C@H](OC)CN(C)C2=O	x	0.0	-1.7	x	x
Cc1[nH]n(C(C)(C)C)c(=O)c1Sc1ccc(Cl)cc1	1.9	-1.5	2.9	31.2	-0.4
O=C1CCCCC(=O)N(c2ccccc2)c2ccccc21	x	0.9	-3.4	-3.9	-2.0
COc1ccc(CNC(=O)COC(=O)c2n[nH]c3ccccc23)cc1	-6.1	-0.4	-5.3	0.2	x
O=C(C[C@H]1CC[C@@H]2[C@H](COC[C@H](O)CN2C(=O)C2CCCC2)O1)NCc1ccncc1	x	66.7	15.1	121.7*[16.7 µM]	x
Cc1ccc(C(=O)NCCSC2CCCCC2)cc1S(=O)(=O)Nc1ccccc1	1.3	x	x	99.5*	-2.3
SMILES	CAL PDZ FP-1	Cneo AK release	PglD inh	miR122 inh	CAL PDZ FP-2
CC(C)CCn1c(SCC(=O)NC2CCS(=O)(=O)C2)nc2cc(Cl)ccc2c1=O (stereo unspecified)	-3.2	1.6	-4.5	-6.8	-2.6
C[C@H]1CN([C@@H](C)CO)C(=O)c2cccc(NC(=O)c3cnccn3)c2O[C@H]1CN(C)CC1CC1	x	8.6	-2.5	5.9[16.7 µM]	x
CN1[C@H](C(=O)NC2Cc3ccccc3C2)[C@@H](CO)[C@@H]2Cn3c(ccc(-c4cccnc4)c3=O)[C@@H]21	x	2.0	1.8	0.1[16.7 µM]	x
O=C(CCCCCN1C(=O)CCC1=O)Nc1ncn[nH]1	10.5	0.8	0.0	3.0	0.4
COc1ccc(NC(=O)N2CC[C@@H]3[C@H]2c2cc(-c4cccc(C(=O)N(C)C)c4)ccc2N(C)[C@H]3CO)cc1	x	-13.3	-20.6	6.9[16.7 µM]	x
CC(C)NC(=O)Nc1ccc2c(c1)C(=O)N([C@@H](C)CO)C[C@@H](C)[C@H](CN(C)C(=O)c1ccncc1)OCCCC[C@H](C)O2	x	114.5*	-2.9	12.7[16.7 µM]	x
CCOC(=O)C1(C)NC(c2cc(OC)c(OC)c(OC)c2)C2C(=O)N(CC)C(=O)C21 (stereo unspecified)	67.0*	-3.0	-5.0	-1.8	-1.0
O=C1CC(c2cccc(Cl)c2)Cc2nc(N3CCN(c4ccccc4)CC3)ncc21 (stereo unspecified)	4.3	-3.3	-2.9	0.3	-2.3
Nn1c(Cc2cccc3ccccc23)nnc1SCc1ccccc1	-3.0	3.6	-1.7	-0.3	-1.7
CC(=O)c1cccc(CN2CCN(CC=C(C)C)C(CCO)C2)c1 (stereo unspecified)	50.9*	5.4	0.5	0.6	x
CNC[C@H]1Oc2c(NS(=O)(=O)c3ccc(Cl)cc3)cccc2C(=O)N([C@H](C)CO)C[C@@H]1C	x	64.8	0.1	5.6[16.7 µM]	x
C[C@@H]1CN([C@H](C)CO)S(=O)(=O)c2ccc(-c3cccc(C(=O)N(C)C)c3)cc2O[C@@H]1CN(C)C	x	4.7	-2.0	16.2[16.7 µM]	x
Cc1ccc(C)c(NS(=O)(=O)c2cc(C(=O)NCc3ccco3)ccc2C)c1	-8.8	-7.8	-4.3	200.0*	-1.3
CC(C)NC(=O)Nc1ccc2c(c1)C(=O)N([C@@H](C)CO)C[C@@H](C)[C@@H](CN(C)C(=O)c1ccncc1)OCCCC[C@@H](C)O2	x	111.1*	1.7	6.5[16.7 µM]	x
Cc1ccc(CSc2ccc(S(=O)(=O)N3CCCC3)cn2)cc1	71.0*	-0.9	0.5	-4.6	-0.6
COc1cc(OC)c2c(-c3cccc(-c4ccc(O)cc4)c3)cc(=O)oc2c1	-3.3	-4.9	3.4	98.6*	-1.9
CN(Cc1ccccc1)S(=O)(=O)c1ccc(N2CCOCC2)nc1	72.6*	-2.4	-3.9	-7.7	1.0
c1ccc(-c2c(-c3ccccc3)n(Cc3ccco3)c3ncnc(NCCCn4ccnc4)c23)cc1	-3.2	19.4	0.2	-1.4	-1.2
Cc1ccc(S(=O)(=O)Nc2cccc(S(=O)(=O)N3CCCC3)c2)cc1C	-4.6	-0.8	-5.4	122.5*	-2.7
NCC(O)COCCC12CC3CC(CC(C3)C1)C2 (stereo unspecified)	38.9*	-4.0	4.7	0.9	-1.7
O=C(/C=C/c1cccc([N+](=O)[O-])c1)NCc1ccccc1	1.3	x	x	x	-2.0
